According to PubChem BioAssay AID504414 (Broad Institute, 2011):
Screen size: about 330,000 compounds; about 55 (0.02%) were called active.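 The calls were made as follows: active = highest replicate inhibition of at least 40%; inactive = the rest.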 Shown is part of a subset that was picked to be rich in actives.

Target: Golgi-associated PDZ and coiled-coil motif-containing protein (Homo sapiens) (UniProt Q9HD26)
Experiment: CAL PDZ peptide-binding inhibitors, primary screen, biochemical, fluorescence polarization, Cer-tagged CAL PDZ, HTS (AID 504414);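 also: plate controls were DMSO neutral control wells for no effect and unlabeled competitor peptide control wells for full effect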
Details: purified CAL PDZ, TMR-peptide fluorescence polarization, 1 h; at 20 µM; active compounds read high
Method in brief: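 material = purified tagged CAL PDZ domain construct (CerCALP) | compound dosing = 20 µM, one dose | times = 1 h at RT | measured by = fluorescence polarization from S- and P-plane intensities, G-factor corrected | read-out = inhibition from polarization loss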

inhibition, inactive:
C=C(C)CNC(=O)c1ccc(OC2CCN(C(=O)COC)CC2)cc1 -0.166%
CSCC[C@H](NC(=O)NCc1cccs1)C(=O)O 1.04%
CCOc1ccc(NC(=O)CC(Cc2ccc(Cl)cc2)C(=O)O)cc1 (stereo not drawn) -0.804%
COc1ccccc1N(CC(=O)NC1CCCC1)C(=O)C1(C)CC(=O)N=C2C=CC(C)=CN21 (stereo not drawn) -1%
Cc1c[n+]([O-])ccc1[N+](=O)[O-] 0.378%
O=C(Nc1ccc(F)c([N+](=O)[O-])c1)C1CCCO1 (stereo not drawn) 0.3%
CCCn1c(N)c(N(CCOC)C(=O)C2CCCC2)c(=O)[nH]c1=O -0.787%
C#CCN1CC(C)/C(=N/O)CC1C (stereo not drawn) -0.192%
CN(C)S(=O)(=O)c1ccc(N/C=C(\[N+](=O)[O-])S(=O)(=O)c2ccccc2)cc1 0.264%
CCN(CC)c1ccc(C(=O)c2cnc(/N=C/N(C)C)s2)cc1 -0.472%
Cc1ccccc1NC(=O)CCOc1ccccc1 -0.379%
CC1C(=O)NC(=O)C1c1ccccc1 (stereo not drawn) -1.12%
CCOc1ccccc1-n1c(SCC(=O)N2CCCC2)nnc1-c1ccoc1C -1.83%
Cc1ccc2cc(C)c(N3CCC(C)CC3)nc2c1 1.11%
COc1ccc(-n2c(O)c(C=NCC(c3ccco3)N3CCCC3)c3ccccc3c2=O)cc1OC (stereo not drawn) -2.24%
C=CC(COCc1ccccc1)N(Cc1ccccc1)S(=O)(=O)c1ccccc1Br (stereo not drawn) 0.0215%
C=CCOC(=O)N1CCC2CC1c1cc(-c3ccc(OC)cc3)ccc12 (stereo not drawn) -0.353%
CCCCC(CC)CNCc1cccn1CCN1CCOCC1 (stereo not drawn) 0.235%
CN1/C(=c2/s/c(=C3/C(=O)N(c4ccccc4)NC3=Nc3ccccc3)n(C)c2=O)C(C)(C)c2ccccc21 0.46%
FC(F)(F)c1cc(C(F)(F)F)c2ccc(N3CCN(c4ccccc4)CC3)nc2n1 -0.0994%
COc1ccc(/C=N/N=C/c2c[nH]c(=O)c(C#N)c2Nc2ccccc2)cc1 -5.96%
CCOC(=O)c1nc(-c2ccc3c(c2)OCO3)[nH]c1C -0.475%
CCN(CC)S(=O)(=O)c1cccc(-c2n[nH]c(=S)n2/N=C/c2ccc(C(=O)OC)cc2)c1 -1.46%
